High-throughput results: PubChem, Johns Hopkins Ion Channel Center
A selection: hits, their analogues and other compounds. The true share with any hit is near 2.3%.
TRPC4 block – inhibitors of mouse TRPC4 channel, primary screen, Fluo4 calcium, HEK293 TRPC4beta/mu-opioid cells; DAMGO-evoked Fluo4 calcium flux; active compounds read low; B-score at 10 µM; 0.39% of 300,000 active; AID 2247, 2010;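 active = B-score over 3 SD under the library average, no early fluorescence shift, positive overall ratio signal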
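test system = HEK293 cells with stable TRPC4beta plus mu-opioid receptor expression | detection = Fluo4 Ca2+ flux fluorescence | read-out = integrated fluorescence ratio relative to baseline, converted to per-well B score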
TRPC6 act – mouse TRPC6 channel activators, primary screen, cell-based, HEK293, membrane potential dye; HEK293-TRPC6 membrane potential dye fluorescence; active compounds read high; Short transient receptor potential channel 6 (Mus musculus), Q61143; AID 2550, 2010; 0.13% of 310,000 active; B-score at 10 µM;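 active = B-score of the integrated fluorescence ratio above library mean plus 3 SD, and starting fluorescence ratio within library mean plus 5 SD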;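 also: higher score means more depolarization so channel activation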
Target sequence (Q61143 whole entry, looked up): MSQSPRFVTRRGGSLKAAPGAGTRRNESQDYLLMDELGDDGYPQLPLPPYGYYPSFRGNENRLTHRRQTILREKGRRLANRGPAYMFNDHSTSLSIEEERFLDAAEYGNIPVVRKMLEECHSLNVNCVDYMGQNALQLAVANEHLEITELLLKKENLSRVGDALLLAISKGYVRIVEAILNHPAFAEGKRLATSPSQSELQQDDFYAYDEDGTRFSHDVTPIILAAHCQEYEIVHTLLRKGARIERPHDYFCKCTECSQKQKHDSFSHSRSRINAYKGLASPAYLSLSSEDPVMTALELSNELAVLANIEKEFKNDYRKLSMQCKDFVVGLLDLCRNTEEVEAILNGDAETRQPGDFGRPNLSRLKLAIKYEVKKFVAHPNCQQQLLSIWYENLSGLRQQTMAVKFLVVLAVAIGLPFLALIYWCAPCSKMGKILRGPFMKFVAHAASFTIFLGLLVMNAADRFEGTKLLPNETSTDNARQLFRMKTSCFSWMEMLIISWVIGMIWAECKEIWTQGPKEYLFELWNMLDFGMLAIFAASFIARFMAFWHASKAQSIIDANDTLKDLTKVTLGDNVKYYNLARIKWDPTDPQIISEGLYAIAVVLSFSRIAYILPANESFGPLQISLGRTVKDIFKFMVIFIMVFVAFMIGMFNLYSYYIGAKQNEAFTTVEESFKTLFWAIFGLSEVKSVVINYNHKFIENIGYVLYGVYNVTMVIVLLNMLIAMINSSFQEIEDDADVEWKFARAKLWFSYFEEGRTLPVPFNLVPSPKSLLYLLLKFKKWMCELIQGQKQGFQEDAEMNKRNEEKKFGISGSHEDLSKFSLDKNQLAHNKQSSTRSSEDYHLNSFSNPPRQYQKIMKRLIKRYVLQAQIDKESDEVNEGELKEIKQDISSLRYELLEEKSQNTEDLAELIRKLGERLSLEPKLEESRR
TRPC6 inhibitor – mouse TRPC6 channel inhibitors, primary screen, cell-based, HEK293, membrane potential dye; ACh-evoked depolarization; active compounds read low; B-score at 10 µM; AID 2553, 2010; 1.1% of 310,000 active;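 active = B-score under library mean minus 3 SD, initial fluorescence not abnormally high, positive integrated signal ratio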;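 also: B-score derived from integrated fluorescence ratio over the kinetic read; more negative B-score means stronger inhibition of depolarization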
TRPC4 potent – positive allosteric modulators of TRPC4, primary screen, cell-based, mouse TRPC4beta, HEK293 mu-opioid, Fluo-4 calcium; Short transient receptor potential channel 4 (Mus musculus), Q9QUQ5; DAMGO EC20, Fluo-4 Ca2+ flux; active compounds read high; B-score at 10 µM; 0.42% of 310,000 active;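 active = B-score of calcium response area above 5 SD of library B-scores, with initial fluorescence ratio within 5 SD of library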;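 also: B-score of integrated fluorescence ratio over time as area under calcium response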
TRPC4 act – activators of mouse TRPC4 channel, primary screen, Fluo4 calcium, HEK293 TRPC4beta/mu-opioid cells; 0.49% of 310,000 active; Fluo4 calcium fluorescence; active compounds read high; B-score at 10 µM; AID 2237, 2010; Short transient receptor potential channel 4 (Mus musculus), Q9QUQ5;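 active = B-score above 5 SD of library B-scores, and initial fluorescence ratio not above library mean plus 5 SD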;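 also: positive B-score marks a calcium rise read as TRPC4 activation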
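Incubation: 45 min room-temperature Fluo4 loading, 110 s read / System: HEK293 cells stably co-expressing mouse TRPC4beta and mu-opioid receptor / Signal: Fluo4 fluorescence, kinetic / Control set: buffer (low) and maximal DAMGO (high) / Measure: integrated baseline-normalised fluorescence ratio, converted to per-well B score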
TRPC4 spec 2 – mouse TRPC4 off-target activity of TRPC6 inhibitors, second screen. shares compounds with TRPC6 inhibitor. HEK293 TRPC4/MOR, membrane potential dye fluorescence; channel activated by saturating DAMGO dose. inhibition, % at 10 µM. 42% of 920 active. AID 2776;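 active = compounds whose fluorescence signal differed from control wells by over 3 SD, either direction, in both duplicate plates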
TRPC4 spec – mouse TRPC4 modulation by TRPC6 hits, confirmation, selectivity assay for TRPC6 inhibitor project, cell-based, HEK293 TRPC4/mu-opioid, membrane potential dye; shares compounds with TRPC6 inhibitor; activity change, negative = inhibition, % at 10 µM; 61% of 920 active; membrane potential fluorescence;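 active = rise or fall in signal beyond 3 SD of buffer-only wells in both replicate plates, either sign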;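 also: integrated kinetic ratio of fluorescence range over baseline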
HEK293 MPD ctr 2-1 – nonspecific membrane potential effects, parental HEK293, confirmation, counter-screen for TRPC6 inhibitor project, cell-based, second counter screen; shares compounds with TRPC6 inhibitor; parental HEK293 membrane potential dye fluorescence; maximal acetylcholine challenge after compound addition; signal change vs control, % at 10 µM; 31% of 920 active; AID 2779, 2010;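 active = membrane potential signal moving either way by over 3 SD of the maximum-effect control, in both duplicate plates, meaning non-specific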
HEK293 MPD ctr-1 – membrane potential modulation in parental HEK293, confirmation, counter-screen for TRPC6 inhibitor project, cell-based. shares compounds with TRPC6 inhibitor. parental HEK293 membrane potential dye fluorescence. membrane potential signal change, % at 10 µM. 60% of 920 active;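 active = membrane potential signal shifting up or down by more than 3 SD of buffer-only wells, on both duplicate plates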
HEK293 MPD ctr-2 – parental HEK293 membrane potential modulation, confirmation, counter-screen for TRPC6 modulator project, cell-based. shares compounds with TRPC6 inhibitor. AID 488924, 2010. membrane potential signal change, % at 10 µM. membrane potential dye fluorescence. 51% of 2,400 active;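 active = membrane potential signal moves up or down beyond 5 SD from buffer-only wells, on both duplicate plates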
HEK293 MPD ctr 2-2 – second counter-screen for TRPC6 modulators: effect in parental HEK293 cells; shares compounds with TRPC6 inhibitor; membrane potential dye fluorescence; after compound, maximal acetylcholine stimulation; inhibition, % at 10 µM; 14% of 2,400 active; AID 488926;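 active = membrane potential signal drops by more than 5 SD from the mean control signal, in both duplicate plates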;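 also: plate controls were acetylcholine ECmax control wells for no effect and buffer only wells for full effect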
TRPC4 ctr mod – TRPC4 modulation by TRPC6 hit compounds, confirmation, selectivity assay for TRPC6 modulator project, cell-based, HEK293 TRPC4/mu-opioid, membrane potential dye, mouse; percent change from control (negative = decrease, positive = increase), % at 10 µM; membrane potential fluorescence; 69% of 2,400 active; shares compounds with TRPC6 inhibitor;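 active = membrane potential signal moved up or down beyond 5 SD of buffer control wells, in both duplicate plates, actives on both sides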;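 also: plate controls were assay buffer wells for no effect and DAMGO maximal-effect wells for full effect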
TRPC4 ctr inh 2 – second check of whether TRPC6 modulators also affect mouse TRPC4 | shares compounds with TRPC6 inhibitor | 55% of 2,400 active | inhibition, % at 10 µM | AID 488928 | HEK293 TRPC4/mu-opioid, membrane potential dye fluorescence; stimulated with maximal-effect DAMGO;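 active = drop in membrane potential signal beyond 5 SD of the control wells in both duplicate plates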;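 also: TRPC4 counter screen for TRPC6 hits run under conditions tuned for TRPC6 not TRPC4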
TRPC6 block conf – mouse TRPC6 channel inhibitors, confirmation, HEK293 cells, membrane potential dye, duplicate. shares compounds with TRPC6 inhibitor. ACh-evoked depolarization. inhibition, % at 10 µM. 43% of 3,300 active. AID 488960, 2010;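 active = fluorescence ratio falls more than 5 SD below the full-stimulation control mean, in both duplicate runs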;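 also: integrated fluorescence ratio of peak minus minimum over baseline after agonist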
TRPC6 act conf – mouse TRPC6 channel activators, confirmation, HEK293 cells, membrane potential dye, duplicate. HEK293-TRPC6 membrane potential dye fluorescence, FDSS. shares compounds with TRPC6 inhibitor. activation, % at 10 µM. 11% of 2,800 active;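 active = ratio signal rise beyond 5 SD above unstimulated control wells' mean, seen in both duplicate runs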;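 also: plate controls were buffer EC0 wells for no effect and acetylcholine ECmax response for full effect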
* = called active by the depositor; i = inactive; . = not tested or not shown; + = active, no number.

SMILES	TRPC4 block	TRPC6 act	TRPC6 inhibitor	TRPC4 potent	TRPC4 act	TRPC6 block conf	TRPC6 act conf	others
Cc1cc(C)cc(N2C(=O)CC(Sc3ncn[nH]3)C2=O)c1 (stereo not drawn)	i	i	i	i	i	.	.
CC(Oc1ccccc1)C(=O)Nc1ccc(NC(=O)c2ccccc2)cc1 (stereo not drawn)	i	i	i	i	i	.	.
Cc1ccc(C(=O)NCc2ccccc2)cc1Br	i	i	i	i	i	.	.
COc1ccc(C(=O)N/N=C/c2ccccn2)cc1OC	i	i	-7*	i	i	38%*	i	HEK293 MPD ctr-2=-296%*;HEK293 MPD ctr 2-2=i;TRPC4 ctr mod=-50%*;TRPC4 ctr inh 2=40%*
COCCn1c(CN2CCN(C(c3ccccc3)c3ccccc3)CC2)nc2c1c(=O)n(C)c(=O)n2C	i	i	i	i	i	.	.
Cc1cccn2c(=O)c3cc(C(=O)NCC4CCCO4)c(=N)n(C4CCCC4)c3nc12 (stereo not drawn)	i	i	-5.8*	i	i	i	i	HEK293 MPD ctr-2=-82%*;HEK293 MPD ctr 2-2=i;TRPC4 ctr mod=-16%*;TRPC4 ctr inh 2=32%*
Cc1ccc(S(=O)(=O)/N=C2/NC(=O)/C(=C\c3cc(Br)cc(Br)c3O)S2)cc1	i	71*	i	34*	64*	i	402%*	HEK293 MPD ctr-2=+;HEK293 MPD ctr 2-2=i;TRPC4 ctr mod=198%*;TRPC4 ctr inh 2=i
CC(=O)c1ccccc1Oc1cc(NN2CCCCC2)c([N+](=O)[O-])cc1[N+](=O)[O-]	i	i	-6*	i	i	i	i	HEK293 MPD ctr-2=i;HEK293 MPD ctr 2-2=i;TRPC4 ctr mod=i;TRPC4 ctr inh 2=32%*
O=[N+]([O-])c1ccc(N2CCc3ccccc3C2)cc1	i	i	-5.3*	i	i	i	i	HEK293 MPD ctr-2=i;HEK293 MPD ctr 2-2=i;TRPC4 ctr mod=i;TRPC4 ctr inh 2=i
CC(=O)c1cnn(-c2ccc(Cl)c(Cl)c2Cl)c1C	i	i	i	i	i	.	.
O=C(Nc1cccc(NC(=O)c2ccc(Cl)cc2Cl)c1)c1cccnc1	i	i	i	i	i	.	.
O=C(CCn1c(=O)[nH]c2ccsc2c1=O)N1CCN(c2cccc(Cl)c2)CC1	i	15*	-13*	i	i	56%*	94%*	HEK293 MPD ctr-2=i;HEK293 MPD ctr 2-2=i;TRPC4 ctr mod=i;TRPC4 ctr inh 2=i
Cc1cc(NCCCN(C)C)n2nc(-c3cccs3)cc2n1	i	i	-8.2*	12*	i	69%*	i	HEK293 MPD ctr-2=-349%*;HEK293 MPD ctr 2-2=82%*;TRPC4 ctr mod=-58%*;TRPC4 ctr inh 2=58%*
Cc1ccc(CN2CCN(Cc3ccc(-n4cccn4)cc3C)CC2CCO)cc1 (stereo not drawn)	i	i	i	i	i	.	.
CCCCc1nnc(NC(=O)c2ccc3c(=O)n4c(nc3c2)CCC4)s1	i	i	-7.4*	i	i	i	i	TRPC4 spec 2=i;TRPC4 spec=-15%*;HEK293 MPD ctr 2-1=i;HEK293 MPD ctr-1=-130%*
Cc1sc(NC(=O)c2ccco2)c(C(c2cccnc2)N2CCN(c3ccc(F)cc3)CC2)c1C (stereo not drawn)	i	i	i	i	i	.	.
O=C(CC(c1ccccc1O)N1CCCCC1)N1CCCCC1 (stereo not drawn)	i	i	-9.7*	i	i	63%*	.	TRPC4 spec 2=i;TRPC4 spec=3.6%*;HEK293 MPD ctr 2-1=i;HEK293 MPD ctr-1=4.8%*
O=S(=O)(Nc1nc2ccccc2[nH]1)c1ccc(Cl)cc1	i	i	-8.7*	i	i	52%*	i	TRPC4 spec 2=i;TRPC4 spec=i;HEK293 MPD ctr 2-1=i;HEK293 MPD ctr-1=i
CC(=O)C1=C(O)C(=O)N(c2ccc(S(=O)(=O)Nc3nccs3)cc2)C1c1ccc(F)cc1 (stereo not drawn)	i	i	i	i	i	.	.
CN1CCN(c2nc3c(c(=O)n(C)c(=O)n3C)n2Cc2cccc3ccccc23)CC1	i	i	i	i	i	.	.
Cc1ccc(S(=O)(=O)Nc2cc3c4c(c2)CC(=O)N4CCC3)cc1	i	i	i	i	i	.	.
COc1ccc(C(=O)NNC(=O)Cc2nc3nc(C)cc(C)n3n2)cc1	i	i	i	i	i	.	.
Cc1cccc(C)c1NC(=O)C(=O)NCC1CCCN1S(=O)(=O)c1cccs1 (stereo not drawn)	i	i	i	i	i	.	.
CC(=O)c1ccc(OCc2cc(C(=O)NC(C)CCn3cccn3)no2)cc1 (stereo not drawn)	i	i	i	i	i	.	.
C[C@H](C(=O)O)c1n[nH]c(=O)c2ccccc12	i	i	i	i	i	.	.
